≈ marks a conversion by molar mass, not a printed value. Calls of active or inactive are those of the source. The rule behind the calls is not given here.

The target of one data set is Histone deacetylase 1 (Homo sapiens, UniProt Q13547). As to the kind of experiment: Inhibition of human recombinant his tagged HDAC1 expressed in baculovirus infected […] insect cells using tertbutyloxycarbonyl (Boc)-(Ac)-Lys-7-amino-4-methylcoumarin as substrate incubated for 1 hr by fluorescence based assay.
Data set [1] addresses T1, Protein deacetylase HDAC6 (Homo sapiens, UniProt Q9UBN7).
T1 sequence (Q9UBN7 whole entry): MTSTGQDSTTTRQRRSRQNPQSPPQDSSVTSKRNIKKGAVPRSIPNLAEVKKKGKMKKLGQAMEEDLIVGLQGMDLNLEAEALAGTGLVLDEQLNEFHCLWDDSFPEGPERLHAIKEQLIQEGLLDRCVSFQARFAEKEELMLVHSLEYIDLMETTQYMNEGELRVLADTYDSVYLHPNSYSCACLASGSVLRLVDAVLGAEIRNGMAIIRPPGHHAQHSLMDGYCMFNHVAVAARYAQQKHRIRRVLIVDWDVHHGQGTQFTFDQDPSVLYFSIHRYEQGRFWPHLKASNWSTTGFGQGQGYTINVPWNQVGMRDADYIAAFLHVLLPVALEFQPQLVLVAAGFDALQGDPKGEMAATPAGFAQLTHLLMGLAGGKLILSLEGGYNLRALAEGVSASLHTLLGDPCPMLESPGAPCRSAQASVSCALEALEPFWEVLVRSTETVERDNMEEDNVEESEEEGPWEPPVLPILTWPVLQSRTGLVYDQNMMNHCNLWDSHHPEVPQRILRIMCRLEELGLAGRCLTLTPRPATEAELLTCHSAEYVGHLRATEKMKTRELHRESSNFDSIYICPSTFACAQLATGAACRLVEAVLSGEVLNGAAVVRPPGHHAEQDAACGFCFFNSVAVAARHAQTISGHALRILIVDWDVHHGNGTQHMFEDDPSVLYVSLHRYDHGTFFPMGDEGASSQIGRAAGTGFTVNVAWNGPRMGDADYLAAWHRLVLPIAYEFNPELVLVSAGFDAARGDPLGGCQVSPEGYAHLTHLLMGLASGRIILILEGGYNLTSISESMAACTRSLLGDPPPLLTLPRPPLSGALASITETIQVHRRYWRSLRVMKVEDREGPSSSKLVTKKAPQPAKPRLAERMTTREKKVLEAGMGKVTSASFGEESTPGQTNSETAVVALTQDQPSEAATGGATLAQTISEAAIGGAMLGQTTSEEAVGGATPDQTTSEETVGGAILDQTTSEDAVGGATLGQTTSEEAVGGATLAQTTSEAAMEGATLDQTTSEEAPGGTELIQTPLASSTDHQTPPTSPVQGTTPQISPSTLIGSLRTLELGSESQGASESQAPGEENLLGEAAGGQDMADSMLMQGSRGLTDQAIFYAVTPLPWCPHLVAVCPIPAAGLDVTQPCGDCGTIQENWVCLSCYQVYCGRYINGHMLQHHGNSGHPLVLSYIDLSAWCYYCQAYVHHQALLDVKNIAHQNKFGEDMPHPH
As to the kind of experiment: Inhibition of human recombinant his tagged HDAC6 expressed in baculovirus infected […] insect cells using batcp as substrate incubated for 1 hr by fluorescence based assay.

Data set [2] deals with Glycogen synthase kinase-3 beta (Homo sapiens, UniProt P49841). The experiment in a line: Inhibition of GSK3beta in human SH-SY5Y cells assessed as reduction in copper-induced tau hyperphosphorylation at 10 uM preincubated for 1 hr followed by copper addition and measured after 26 hrs by ELISA. It is filed as cell-based. Particulars: in the assay text read “16 hrs” for “26 hrs”. The essentials:
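Differentiated SH-SY5Y cells pretreated 1 h with test agent (LiCl 10 mM reference; compounds 10 μM), then copper 400 μM for 16 h; cells scraped, phospho-tau quantified by immunoenzymatic assay at 450 nm; mean ± SEM.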

For data set [3], the system named is SH-SY5Y. The experiment in a line: Cytotoxicity against human SH-SY5Y cells up to 100 uM incubated for 24 hrs by MTS assay. Format: cell-based. In short, it runs like this: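 SH-SY5Y cells exposed to test compound for 24 h at 37 °C; viability read by MTS assay and expressed as % of untreated control.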
For data set [4], the system named is SH-SY5Y. The experiment in a line: Cytoprotective activity against human SH-SY5Y cells assessed as restoration of H2O2-induced p53 expression level at 10 uM incubated for 24 hrs. It is filed as functional, cell-based. The essentials: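 SH-SY5Y cells exposed to H2O2 (50 μM) with or without test compound (10 μM); p53 protein levels then measured.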
Data set [5] has as its system Cerebellar granule neurone. As to the kind of experiment: Neuroprotective activity against 6-OHDA-induced cell death in Wistar rat primary cerebellar granule neurons at 5 uM preincubated for 6 hrs followed by 6-OHDA addition and measured after 24 hrs by MTT assay. Format: functional, cell-based. The essentials:
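Primary differentiated cerebellar granule neurons challenged with 6-OHDA with or without test compound; viability assessed; mean ± SE of at least 3 experiments in quadruplicate, one-way ANOVA with Bonferroni post hoc test.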

Data set [6] deals with SH-SY5Y. As to the kind of experiment: Induction of neurogenesis in human SH-SY5Y cells assessed as upregulation of GAP43 mRNA at 10 uM incubated for 24 hrs by RT-PCR analysis. Format: functional, cell-based. The essentials:
(§1)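 SH-SY5Y cells treated 24 h (10 μM, or 1 μM for one parent compound; retinoic acid positive control); GAP43, N-myc and MAP-2 mRNA measured by RT-PCR, expressed as fold of control.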

Data set [7] relates to SH-SY5Y. As to the kind of experiment: Induction of neurogenesis in human SH-SY5Y cells assessed as upregulation of N-myc mRNA at 10 uM incubated for 24 hrs by RT-PCR analysis. It is filed as functional, cell-based. In short, it runs like this:
as §1

In data set [8] the test system is SH-SY5Y. As to the kind of experiment: Induction of neurogenesis in human SH-SY5Y cells assessed as stimulation of neurite outgrowth at 10 uM incubated for 72 hrs by phase contrast microscopic analysis. It is filed as functional, cell-based. The essentials:
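SH-SY5Y cells treated 72 h at 10 μM, retinoic acid (10 μM) as positive control; neurite-bearing cells scored from images taken at 20× magnification.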

Data set [9] relates to Microglia. As to the kind of experiment: Immunomodulatory activity in LPS treated Wistar rat primary microglial cells assessed as decrease in NOS2 expression level at 5 to 50 uM incubated for 24 hrs by western blot analysis. It is filed as functional, cell-based. The essentials: (§2)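 Primary microglial cells treated 24 h with LPS in presence or absence of test compound; NOS2, MRC1 and TREM2 protein assessed by Western blot, normalized to GAPDH.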

The test system of data set [10] is Microglia. The experiment in a line: Immunomodulatory activity in LPS treated Wistar rat primary microglial cells assessed as effect on TREM2 expression level at 5 to 50 uM incubated for 24 hrs by western blot analysis. Format: functional, cell-based. The essentials: as §2
The nature of data set [11]: Toxicity in zebra fish embryo at 25 uM dosed at 5 hpf and measured after 44 to 48 hpf by microscopic based assay. The conditions noted are these: zebrafish, in vivo. Format: organism-based, Danio rerio.
A short description of data set [12]: Toxicity in zebra fish embryo assessed as crooked tail at 50 to 75 uM uM dosed at 5 hpf and measured after 44 to 48 hpf by microscopic based assay. Particulars: zebrafish, in vivo. It is filed as organism-based, Danio rerio.
Data set [13] in a line: Aqueous solubility of the compound in PBS incubated for 24 hrs under continuous stirring condition by UV spectrometric assay. It is filed as physicochemical.

Sequence of Glycogen synthase kinase-3 beta (P49841 whole entry, looked up): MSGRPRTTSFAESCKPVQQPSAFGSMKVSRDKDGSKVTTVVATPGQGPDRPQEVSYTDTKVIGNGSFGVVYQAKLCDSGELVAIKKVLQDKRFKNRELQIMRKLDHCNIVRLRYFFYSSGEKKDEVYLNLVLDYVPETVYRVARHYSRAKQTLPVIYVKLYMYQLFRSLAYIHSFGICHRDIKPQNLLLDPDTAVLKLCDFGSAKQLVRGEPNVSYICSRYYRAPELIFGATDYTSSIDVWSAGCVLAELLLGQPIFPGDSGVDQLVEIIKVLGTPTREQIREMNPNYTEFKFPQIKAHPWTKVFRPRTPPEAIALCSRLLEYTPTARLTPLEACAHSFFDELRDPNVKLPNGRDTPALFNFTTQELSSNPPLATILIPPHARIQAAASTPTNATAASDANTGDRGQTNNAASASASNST
Sequence of Histone deacetylase 1 (Q13547 whole entry): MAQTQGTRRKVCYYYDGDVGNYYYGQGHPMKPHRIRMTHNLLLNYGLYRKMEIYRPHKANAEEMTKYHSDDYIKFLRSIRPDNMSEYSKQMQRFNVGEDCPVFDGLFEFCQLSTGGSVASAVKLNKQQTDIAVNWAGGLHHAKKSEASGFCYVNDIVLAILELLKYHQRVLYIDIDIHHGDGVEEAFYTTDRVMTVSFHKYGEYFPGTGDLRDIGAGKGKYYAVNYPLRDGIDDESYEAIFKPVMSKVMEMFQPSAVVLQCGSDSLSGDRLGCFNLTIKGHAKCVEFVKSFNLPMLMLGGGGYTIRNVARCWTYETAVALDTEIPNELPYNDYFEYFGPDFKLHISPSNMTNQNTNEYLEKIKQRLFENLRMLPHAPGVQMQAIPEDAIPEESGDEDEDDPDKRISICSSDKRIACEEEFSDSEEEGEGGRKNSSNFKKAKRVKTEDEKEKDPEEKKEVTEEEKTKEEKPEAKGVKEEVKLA

`O=C(CCCCCNC(=S)Nc1ccc2c(c1)C(=O)NC2=O)NO`: the IC50 came out at 12.8 µM at Histone deacetylase 1 and 3.19 µM in [1]. For the same compound, the inhibition entry in data set [2] is “Active”. Also, the values for the Activity entry (in the data set on SH-SY5Y [3]; in data set [11]; in data set [12]) were “Non-Toxic”, “Non-Toxic” and “Toxic”, respectively. Moreover, the result (in the data set on SH-SY5Y [4]; in data set [5]; in the data set on SH-SY5Y [6]; in the data set on SH-SY5Y [7]; in the data set on SH-SY5Y [8]; in the data set on Microglia [9]) was Active. For the same compound, in the data set with Microglia [10], the result was inactive. The same compound showed a solubility at 24 h in data set [13] of 153 µM (≈ 53.8 µg/mL).

Source of the values: ChEMBL document CHEMBL4433211, “Discovery of the First-in-Class GSK-3β/HDAC Dual Inhibitor as Disease-Modifying Agent To Combat Alzheimer's Disease” (ACS Med Chem Lett, 2019).
